Data taken from ChEMBL document CHEMBL1132986, “Novel and selective calcitonin-inducing agents” (J Med Chem, 2000).

Columns and labels:
Phosphodiesterase 4 [1] = biological target: T1, Phosphodiesterase 4 (Homo sapiens, UniProt P27815+Q08499+Q07343+Q08493); assay: PDE4 30 assay to measure the percent rolipram activity of the PDE4 assay at 30 micro M concentration of the compound.; assay type: protein assay
Procedure, shortened: (§1)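 U937 PDE4 preparation, 1 µM [3H]cAMP, 37 °C, test compound at 30 µM. Activity scaled to rolipram: no rolipram inhibition = 0%, full rolipram inhibition (10 µM) = 100%.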

C3 cells [2] = assay: CT-luci reporter gene assay to measure the ability to increase transcription of a […] linked to the human CT gene.
Phosphodiesterase 4 [3] = biological target: T1, Phosphodiesterase 4; assay: Concentration at which 50% of the activity of the Phosphodiesterase 4 from Human U937 cells is inhibited; assay type: cell-based; conditions: u-937
Rattus norvegicus [4] = assay: The compound was tested for its bone protection activity at 30 mg/kg/day by intra peritoneal administration.; assay type: functional
Procedure, shortened: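 Mature female Sprague-Dawley rats, bilaterally ovariectomized or sham-operated, 4-5 days recovery; compound in 1% Tween 80 in saline, i.p. 30 mg/kg/day for 4 weeks; 7-8 rats per group. Proximal tibia trabecular BMD by QCT under ketamine/xylazine/acepromazine; % protection with OVX = 0%, sham = 100%; p < 0.05.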

C3 cells [5] = assay: Calcitonin (CT) secretion/RIA assay to measure the ability of compound to increase cellular levels and secretion of human CT.
C3 cells [6] = assay: CT-luci reporter gene assay to measure the ability to increase transcription of a […] linked to the human CT gene.; remark: listed apart in the source
Phosphodiesterase 4 [7] = biological target: T1, Phosphodiesterase 4; assay: PDE4 30 assay to measure the percent rolipram activity of the PDE4 assay at 30 uM concentration of the compound.; assay type: protein assay; procedure, shortened: as §1
Phosphodiesterase 4 [8] = biological target: T1, Phosphodiesterase 4; assay: Percent rolipram activity at 30 uM (PDE 30 assay); assay type: protein assay; procedure, shortened: as §1
Rattus norvegicus [9] = assay: The compound was tested for its bone protection activity at 50 mg/kg/day by oral administration.

Row | SMILES | PDE4 inhibition relative to rolipram (Phosphodiesterase 4 [1]) [%] | TAR (C3 cells [2]) | IC50 (Phosphodiesterase 4 [3]) [µM] | Protection (Rattus norvegicus [4]) [%] | CTS (C3 cells [5]) | TAR (C3 cells [6]) | PDE4 inhibition relative to rolipram (Phosphodiesterase 4 [7]) [%] | Rolipram activity (Phosphodiesterase 4 [8]) [%] | Protection (Rattus norvegicus [9]) [%]
1 | CCCCn1c(=O)c2c(ncn2S(=O)(=O)c2cc(C)c(Cl)cc2C)n(CCCC)c1=O | 72 | 2.5 | 23.3 | 52 | 5.3 | – | – | – | –
2 | CCCCn1c(=O)c2c(ncn2S(=O)(=O)c2cc(C)ccc2C)n(CCCC)c1=O | – | – | – | – | 6.6 | 2.6 | 92 | – | –
3 | CCCCn1c(=O)c2c(nc(C)n2S(=O)(=O)CCCCl)n(CCCC)c1=O | 95 | 1.7 | – | – | 4.1 | – | – | – | –
4 | CCCCn1c(=O)n(CC2CCC2)c(=O)c2c1ncn2S(=O)(=O)c1ccc(OC)c(OC)c1 | 87 | 2.9 | – | – | 0.9 | – | – | – | –
5 | CCCCn1c(=O)c2c(ncn2S(=O)(=O)c2c(C)cc(C)cc2C)n(CCCC)c1=O | 58 | 1.9 | 6 | 50 | 4 | – | – | – | –
6 | CCCCn1c(=O)c2c(ncn2S(=O)(=O)c2ccccc2)n(CCCC)c1=O | – | – | – | – | 3.9 | 1.9 | 5 | – | –
7 | CCCCn1c(=O)n(CC2CC2)c(=O)c2c1ncn2S(=O)(=O)c1ccc(OC)c(OC)c1 | 97 | 2.8 | – | – | 0.7 | – | – | – | –
8 | CCCCn1c(=O)c2c(ncn2CC(C)=O)n(CCCC)c1=O [DENBUFYLLINE] | – | 2.1 | – | 49 | 3.5 | – | – | 100 | –
9 | CCCCn1c(=O)c2c(ncn2S(=O)(=O)c2cccs2)n(CCCC)c1=O | 48 | 2.2 | – | – | 2.9 | – | – | – | –
10 | CCCCn1c(=O)c2c(ncn2S(=O)(=O)c2ccc(OC)cc2)n(CCCC)c1=O | – | – | – | – | 4.6 | 1.9 | 49 | – | –
11 | CCCCn1c(=O)n(CC=C(C)C)c(=O)c2c1ncn2S(=O)(=O)c1ccc(OC)c(OC)c1 | 77 | 2.8 | – | – | 3.7 | – | – | – | –
12 | CCCCn1c(=O)c2c(ncn2S(=O)(=O)Cc2ccccc2)n(CCCC)c1=O | 7 | 2.3 | 3.2 | 25 | 5.1 | – | – | – | –
13 | CCCCn1c(=O)c2c(ncn2S(=O)(=O)CCC)n(CCCC)c1=O | – | – | – | – | 2.2 | 2.3 | 54 | – | –
14 | CCCCn1c(=O)c2c(nc(C)n2S(=O)(=O)c2ccccc2)n(CCCC)c1=O | 100 | 1.7 | – | – | 4 | – | – | – | –
15 | CCCCn1c(=O)c2c(ncn2S(=O)(=O)c2cc(F)ccc2C)n(CCCC)c1=O | – | – | – | – | 6.6 | 2.8 | 86 | – | –
16 | CCCCCCCCn1c(=O)c2c(ncn2S(=O)(=O)c2ccc(OC)c(OC)c2)n(CCCC)c1=O | 0 | 0.7 | – | – | 1.1 | – | – | – | –
17 | CCCCn1c(=O)c2c(ncn2S(C)(=O)=O)n(CCCC)c1=O | – | – | 25.2 | – | 4.7 | 1.9 | 84 | – | –

Row | SMILES | PDE4 inhibition relative to rolipram (Phosphodiesterase 4 [1]) [%] | TAR (C3 cells [2]) | IC50 (Phosphodiesterase 4 [3]) [µM] | Protection (Rattus norvegicus [4]) [%] | CTS (C3 cells [5]) | TAR (C3 cells [6]) | PDE4 inhibition relative to rolipram (Phosphodiesterase 4 [7]) [%] | Rolipram activity (Phosphodiesterase 4 [8]) [%] | Protection (Rattus norvegicus [9]) [%]
18 | CCCCn1c(=O)c2c(nc(C)n2S(=O)(=O)c2ccc(OC)c(OC)c2)n(CCCC)c1=O | 100 | 1.5 | – | – | 2.6 | – | – | – | –
19 | CCCCn1c(=O)c2c(ncn2S(=O)(=O)c2cccc3ccccc23)n(CCCC)c1=O | 17 | 2.5 | – | 37 | 4.5 | – | – | – | –
20 | CCCCn1c(=O)c2c(ncn2S(=O)(=O)c2ccc(C(C)(C)C)cc2)n(CCCC)c1=O | 33 | 1.8 | – | – | 5.1 | – | – | – | –
21 | CCCCOc1ccc(S(=O)(=O)n2cnc3c2c(=O)n(CCCC)c(=O)n3CCCC)cc1 | – | 2.2 | – | – | 5 | – | 54 | – | –
22 | CCCCn1c(=O)c2c(ncn2S(=O)(=O)CCCCl)n(CCCC)c1=O | – | – | 4.1 | 47 | 3.6 | 2.1 | 71 | – | 50
23 | CCCCn1c(=O)c2c(ncn2S(=O)(=O)c2ccc(OC(F)(F)F)cc2)n(CCCC)c1=O | – | 2 | – | – | 4.9 | – | 0 | – | –
24 | CCCCn1c(=O)c2c(nc(C)n2S(=O)(=O)c2cccc([N+](=O)[O-])c2)n(CCCC)c1=O | 85 | 1.8 | – | – | 3.7 | – | – | – | –
25 | CCCCn1c(=O)c2c(ncn2S(=O)(=O)c2ccccc2F)n(CCCC)c1=O | – | – | – | – | 1.7 | 2 | 53 | – | –
26 | CCCCn1c(=O)n(CCC(C)C)c(=O)c2c1ncn2S(=O)(=O)c1ccc(OC)c(OC)c1 | 86 | 2.6 | – | – | 3.7 | – | – | – | –
27 | CCCCn1c(=O)c2c(nc(C)n2S(=O)(=O)c2cccc3ccccc23)n(CCCC)c1=O | 94 | 1.7 | – | – | 2.2 | – | – | – | –
28 | CCCCn1c(=O)c2c(ncn2S(=O)(=O)c2cccc([N+](=O)[O-])c2)n(CCCC)c1=O | – | – | – | 30 | 2.9 | 2 | 37 | – | –
29 | CCCCn1c(=O)c2c(ncn2S(=O)(=O)c2ccccc2C(=O)OC)n(CCCC)c1=O | – | – | 1.3 | – | 3.1 | 3.5 | 61 | – | –
30 | CCCCn1c(=O)c2c(ncn2S(=O)(=O)c2ccc(OC)c(OC)c2)n(CCCC)c1=O | – | 2.5 | 1.2 | 35 | 4.7 | – | 59 | – | –
31 | CCCCCCCCS(=O)(=O)n1cnc2c1c(=O)n(CCCC)c(=O)n2CCCC | – | – | – | – | 4.7 | 2.1 | 12 | – | –
32 | CCCCn1c(=O)c2c(ncn2S(=O)(=O)CCCC)n(CCCC)c1=O | – | – | – | 23 | 4.7 | 2 | 15 | – | –
33 | CCCCn1c(=O)[nH]c(=O)c2c1ncn2S(=O)(=O)c1ccc(OC)c(OC)c1 | 25 | 1.3 | – | – | 0.8 | – | – | – | –
34 | CCCCn1c(=O)c2c(ncn2S(=O)(=O)c2ccc(NO)cc2)n(CCCC)c1=O | – | 2 | – | – | 5.6 | – | 18 | – | –
